Reference: ChEMBL document CHEMBL2086252, “Syntheses and evaluation of anticonvulsant activity of novel branched alkyl carbamates” (J Med Chem, 2012)
Activity calls are given as the source filed them. The calls are words filed in the database; no cut-off is given here.

Tests used:
[1] = test system: Rattus norvegicus; assay: Neurotoxicity in pilocarpine-induced status epilepticus Sprague-Dawley albino rat model assessed as minimal motor impairment at 300 mg/kg, ip after 1 hr by rotarod test; assay type: toxicity, organism-based; parameters: dose 300 mg/kg, route intraperitoneal; details: in vivo
Summary of the method: (§1)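 Rat pilocarpine status epilepticus model: test carbamate given at 0 or 30 min after the first observed Racine stage 3 motor seizure, which marks SE onset. Neurotoxicity was scored within the same model.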

[2] = test system: Mus musculus; assay: Neurotoxicity in albino CF1 mouse assessed as minimal motor impairment at 300 mg/kg, ip after 0.5 hrs by rotarod test; assay type: toxicity, organism-based; parameters: dose 300 mg/kg, route intraperitoneal; details: in vivo
Summary of the method: (§2)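 Mice dosed ip at 30, 100 or 300 mg/kg, then tested 0.5 h and 4 h after administration in the MES or scMet test. Protection was recorded as animals protected over animals tested. Neurotoxicity was recorded as motor impairment or sedation, as animals affected over animals tested.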

[3] = test system: Mus musculus; assay: Anticonvulsant activity in albino CF1 mouse assessed as protection against maximal electroshock-induced seizures at 300 mg/kg, ip after 4 hrs; assay type: functional, organism-based; parameters: dose 300 mg/kg; summary of the method: as §2
[4] = test system: Rattus norvegicus; assay: Neurotoxicity in pilocarpine-induced status epilepticus Sprague-Dawley albino rat model assessed as minimal motor impairment at 100 mg/kg, ip after 0.5 hrs by rotarod test; assay type: toxicity, organism-based; parameters: dose 100 mg/kg, route intraperitoneal; details: in vivo
[5] = test system: Rattus norvegicus; assay: Anticonvulsant activity in Sprague-Dawley albino rat assessed as protection against maximal electroshock-induced seizures at 100 mg/kg, po after 30 mins; assay type: functional, organism-based; parameters: dose 100 mg/kg
Summary of the method: (§3)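 Rats dosed orally. Anti-MES protection was scored as animals protected over animals tested at each time after dosing. Neurotoxicity was scored as motor impairment or sedation, as animals affected over animals tested.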

[6] = test system: Rattus norvegicus; assay: Anticonvulsant activity in po dosed Sprague-Dawley albino rat assessed as protection against subcutaneous metrazol-induced seizures; assay type: functional
Summary of the method: (§4)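 Quantitative testing: rats dosed orally or ip in MES and scMet tests, and mice dosed ip, including the 6 Hz (32 mA) psychomotor seizure test. ED50 and TD50 were reported in mg/kg with ranges in parentheses. Protective index was calculated as TD50/ED50.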

[7] = Neurotoxicity in po dosed Sprague-Dawley albino rat assessed as minimal motor impairment by rotarod test; assay type: toxicity, organism-based; details: in vivo
Summary of the method: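 Rats dosed orally; 4 rats per time point after dosing. Neurotoxicity was scored as motor impairment or sedation and reported as number of animals affected over number tested.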

[8] = test system: Rattus norvegicus; assay: Neurotoxicity in pilocarpine-induced status epilepticus Sprague-Dawley albino rat model assessed as minimal motor impairment at 300 mg/kg, ip after 0.25 hr by rotarod test; assay type: toxicity, organism-based; parameters: dose 300 mg/kg, route intraperitoneal; details: in vivo; summary of the method: as §1
[9] = test system: Rattus norvegicus; assay: Protective index, ratio of TD50 for po dosed Sprague-Dawley albino rat by rotarod test to ED50 for po dosed Sprague-Dawley albino rat by subcutaneous metrazol seizures test; assay type: functional
Summary of the method: (§5)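 Protective index calculated as TD50/ED50, with TD50 and ED50 taken from the same species and dosing route.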

[10] = test system: Rattus norvegicus; assay: Anticonvulsant activity in po dosed Sprague-Dawley albino rat assessed as protection against maximal electroshock-induced seizures; assay type: functional; summary of the method: as §4
[11] = test system: Rattus norvegicus; assay: Neurotoxicity in pilocarpine-induced status epilepticus Sprague-Dawley albino rat model assessed as minimal motor impairment at 300 mg/kg, ip after 0.5 hrs by rotarod test; assay type: toxicity, organism-based; parameters: dose 300 mg/kg, route intraperitoneal; details: in vivo; summary of the method: as §1
[12] = test system: Rattus norvegicus; assay: Anticonvulsant activity in Sprague-Dawley albino rat assessed as protection against maximal electroshock-induced seizures at 30 mg/kg, po after 2 hrs; assay type: functional, organism-based; parameters: dose 30 mg/kg; summary of the method: as §3
[13] = test system: Mus musculus; assay: Neurotoxicity in albino CF1 mouse assessed as minimal motor impairment at 30 mg/kg, ip after 0.5 hrs by rotarod test; assay type: toxicity, organism-based; parameters: dose 30 mg/kg, route intraperitoneal; details: in vivo; summary of the method: as §2
[14] = test system: Rattus norvegicus; assay: Neurotoxicity in pilocarpine-induced status epilepticus Sprague-Dawley albino rat model assessed as minimal motor impairment at 100 mg/kg, ip after 4 hrs by rotarod test; assay type: toxicity, organism-based; parameters: dose 100 mg/kg, route intraperitoneal; details: in vivo
[15] = test system: Mus musculus; assay: Anticonvulsant activity in albino CF1 mouse assessed as protection against subcutaneous metrazol-induced seizures at 300 mg/kg, ip after 0.5 hrs; assay type: functional, organism-based; parameters: dose 300 mg/kg; summary of the method: as §2
[16] = test system: Mus musculus; assay: Neurotoxicity in albino CF1 mouse assessed as minimal motor impairment at 300 mg/kg, ip after 4 hrs by rotarod test; assay type: toxicity, organism-based; parameters: dose 300 mg/kg, route intraperitoneal; details: in vivo; summary of the method: as §2
[17] = test system: Rattus norvegicus; assay: Neurotoxicity in Sprague-Dawley albino rat assessed as minimal motor impairment at 30 mg/kg, po by rotarod test; assay type: toxicity, organism-based; parameters: dose 30 mg/kg, route oral; details: in vivo; summary of the method: as §3
[18] = test system: Rattus norvegicus; assay: Neurotoxicity in pilocarpine-induced status epilepticus Sprague-Dawley albino rat model assessed as minimal motor impairment at 300 mg/kg, ip after 2 hrs by rotarod test; assay type: toxicity, organism-based; parameters: dose 300 mg/kg, route intraperitoneal; details: in vivo; summary of the method: as §1
[19] = test system: Rattus norvegicus; assay: Neurotoxicity in pilocarpine-induced status epilepticus Sprague-Dawley albino rat model assessed as minimal motor impairment at 100 mg/kg, ip after 2 hrs by rotarod test; assay type: toxicity, organism-based; parameters: dose 100 mg/kg, route intraperitoneal; details: in vivo
[20] = test system: Mus musculus; assay: Anticonvulsant activity in albino CF1 mouse assessed as protection against subcutaneous metrazol-induced seizures at 30 mg/kg, ip after 4 hrs; assay type: functional, organism-based; parameters: dose 30 mg/kg; summary of the method: as §2
[21] = test system: Rattus norvegicus; assay: Anticonvulsant activity in Sprague-Dawley albino rat assessed as protection against maximal electroshock-induced seizures at 30 mg/kg, po after 15 mins; assay type: functional, organism-based; parameters: dose 30 mg/kg; summary of the method: as §3
[22] = test system: Rattus norvegicus; assay: Anticonvulsant activity in Sprague-Dawley albino rat assessed as protection against maximal electroshock-induced seizures at 30 mg/kg, po after 4 hrs; assay type: functional, organism-based; parameters: dose 30 mg/kg; summary of the method: as §3
[23] = test system: Mus musculus; assay: Anticonvulsant activity in albino CF1 mouse assessed as protection against maximal electroshock-induced seizures at 30 mg/kg, ip after 4 hrs; assay type: functional, organism-based; parameters: dose 30 mg/kg; summary of the method: as §2
[24] = test system: Mus musculus; assay: Neurotoxicity in albino CF1 mouse assessed as minimal motor impairment at 100 mg/kg, ip after 4 hrs by rotarod test; assay type: toxicity, organism-based; parameters: dose 100 mg/kg, route intraperitoneal; details: in vivo; summary of the method: as §2
[25] = test system: Mus musculus; assay: Anticonvulsant activity in albino CF1 mouse assessed as protection against maximal electroshock-induced seizures at 30 mg/kg, ip after 0.5 hrs; assay type: functional, organism-based; parameters: dose 30 mg/kg; summary of the method: as §2
[26] = test system: Rattus norvegicus; assay: Anticonvulsant activity in Sprague-Dawley albino rat assessed as protection against maximal electroshock-induced seizures at 30 mg/kg, po after 1 hr; assay type: functional, organism-based; parameters: dose 30 mg/kg; summary of the method: as §3
[27] = test system: Mus musculus; assay: Anticonvulsant activity in albino CF1 mouse assessed as protection against maximal electroshock-induced seizures at 100 mg/kg, ip after 0.5 hrs; assay type: functional, organism-based; parameters: dose 100 mg/kg; summary of the method: as §2
[28] = test system: Mus musculus; assay: Anticonvulsant activity in albino CF1 mouse assessed as protection against maximal electroshock-induced seizures at 300 mg/kg, ip after 0.5 hrs; assay type: functional, organism-based; parameters: dose 300 mg/kg; summary of the method: as §2
[29] = test system: Mus musculus; assay: Anticonvulsant activity in albino CF1 mouse assessed as protection against maximal electroshock-induced seizures at 100 mg/kg, ip after 4 hrs; assay type: functional, organism-based; parameters: dose 100 mg/kg; summary of the method: as §2
[30] = test system: Rattus norvegicus; assay: Neurotoxicity in Sprague-Dawley albino rat assessed as minimal motor impairment at 100 mg/kg, po by rotarod test; assay type: toxicity, organism-based; parameters: dose 100 mg/kg, route oral; details: in vivo; summary of the method: as §3
[31] = test system: Rattus norvegicus; assay: Anticonvulsant activity in Sprague-Dawley albino rat assessed as protection against maximal electroshock-induced seizures at 100 mg/kg, po after 4 hrs; assay type: functional, organism-based; parameters: dose 100 mg/kg; summary of the method: as §3
[32] = test system: Mus musculus; assay: Anticonvulsant activity in albino CF1 mouse assessed as protection against subcutaneous metrazol-induced seizures at 30 mg/kg, ip after 0.5 hrs; assay type: functional, organism-based; parameters: dose 30 mg/kg; summary of the method: as §2
[33] = test system: Mus musculus; assay: Neurotoxicity in albino CF1 mouse assessed as minimal motor impairment at 30 mg/kg, ip after 4 hrs by rotarod test; assay type: toxicity, organism-based; parameters: dose 30 mg/kg, route intraperitoneal; details: in vivo; summary of the method: as §2
[34] = test system: Rattus norvegicus; assay: Anticonvulsant activity in Sprague-Dawley albino rat assessed as protection against maximal electroshock-induced seizures at 30 mg/kg, po after 30 mins; assay type: functional, organism-based; parameters: dose 30 mg/kg; summary of the method: as §3
[35] = test system: Mus musculus; assay: Anticonvulsant activity in albino CF1 mouse assessed as protection against subcutaneous metrazol-induced seizures at 300 mg/kg, ip after 4 hrs; assay type: functional, organism-based; parameters: dose 300 mg/kg; summary of the method: as §2
[36] = test system: Rattus norvegicus; assay: Neurotoxicity in pilocarpine-induced status epilepticus Sprague-Dawley albino rat model assessed as minimal motor impairment at 300 mg/kg, ip after 4 hrs by rotarod test; assay type: toxicity, organism-based; parameters: dose 300 mg/kg, route intraperitoneal; details: in vivo; summary of the method: as §1
[37] = test system: Mus musculus; assay: Anticonvulsant activity in albino CF1 mouse assessed as protection against subcutaneous metrazol-induced seizures at 100 mg/kg, ip after 0.5 hrs; assay type: functional, organism-based; parameters: dose 100 mg/kg; summary of the method: as §2
[38] = test system: Rattus norvegicus; assay: Protective index, ratio of TD50 for po dosed Sprague-Dawley albino rat by rotarod test to ED50 for po dosed Sprague-Dawley albino rat by maximal electroshock seizures test; assay type: functional; summary of the method: as §5
[39] = test system: Rattus norvegicus; assay: Neurotoxicity in pilocarpine-induced status epilepticus Sprague-Dawley albino rat model assessed as minimal motor impairment at 100 mg/kg, ip after 1 hr by rotarod test; assay type: toxicity, organism-based; parameters: dose 100 mg/kg, route intraperitoneal; details: in vivo
[40] = test system: Mus musculus; assay: Anticonvulsant activity in albino CF1 mouse assessed as protection against subcutaneous metrazol-induced seizures at 100 mg/kg, ip after 4 hrs; assay type: functional, organism-based; parameters: dose 100 mg/kg; summary of the method: as §2

Compound: CCCC(CCC)COC(N)=O
- Activity [1]: Toxic
- Activity [2]: Toxic
- Activity [3]: Active
- Activity [4]: Non-toxic
- Activity [5]: Active
- ED50 [6]: > 125 mg/kg
- TD50 [7]: > 500 mg/kg
- Activity [8]: Toxic
- Ratio TD50/ED50 [9]: >4
- ED50 [10]: 35 mg/kg
- Activity [11]: Toxic
- Activity [12]: inactive
- Activity [13]: Non-toxic
- Activity [14]: Non-toxic
- Activity [15]: Active
- Activity [16]: Toxic
- Activity [17]: Non-toxic
- Activity [18]: Toxic
- Activity [19]: Non-toxic
- Activity [20]: inactive
- Activity [21]: inactive
- Activity [22]: inactive
- Activity [23]: inactive
- Activity [24]: Non-toxic
- Activity [25]: inactive
- Activity [26]: inactive
- Activity [27]: Active
- Activity [28]: Active
- Activity [29]: inactive
- Activity [30]: Non-toxic
- Activity [31]: inactive
- Activity [32]: inactive
- Activity [33]: Non-toxic
- Activity [34]: inactive
- Activity [35]: Active
- Activity [36]: Toxic
- Activity [37]: inactive
- Ratio TD50/ED50 [38]: >14
- Activity [39]: Non-toxic
- Activity [40]: inactive
